In the library only some 1.4% were active in any assay of this set; here they are far more common.
UCH37 inh: human UCH37 deubiquitinating enzyme inhibition. Q9Y5K5. 330,000 tested, 0.33% active. purified proteasome/UCH37, Ub-AMC cleavage fluorescence. inhibition, % (no concentration beside the values);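 active = mean inhibition over replicate wells above about 20%, limit read from the data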
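assay system = human UCH37 enzyme supplied as purified proteasome complex | amount = proteasome at 0.15 nM in the dispensed enzyme solution | schedule = 30 min compound-proteasome preincubation then 25 min substrate reaction, room temperature | measured by = fluorescence, ex 355 nm, em 460 nm | benchmarks = no-proteasome wells (full inhibition) and compound-free wells (no inhibition)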
Neddylation inh: cullin neddylation inhibition | P61081+Q13564 | inhibition, % at 25 µM | TR-FRET cullin neddylation, biochemical | 360,000 tested, 0.58% active | AID 651699; in the data active = inhibition above about 36%
Target sequence (P61081 whole entry, looked up): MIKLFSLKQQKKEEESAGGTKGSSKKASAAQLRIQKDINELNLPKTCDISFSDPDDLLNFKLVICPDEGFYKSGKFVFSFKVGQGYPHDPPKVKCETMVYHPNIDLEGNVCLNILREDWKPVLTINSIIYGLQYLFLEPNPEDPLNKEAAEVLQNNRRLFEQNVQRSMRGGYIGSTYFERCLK
Target sequence (Q13564 whole entry, looked up): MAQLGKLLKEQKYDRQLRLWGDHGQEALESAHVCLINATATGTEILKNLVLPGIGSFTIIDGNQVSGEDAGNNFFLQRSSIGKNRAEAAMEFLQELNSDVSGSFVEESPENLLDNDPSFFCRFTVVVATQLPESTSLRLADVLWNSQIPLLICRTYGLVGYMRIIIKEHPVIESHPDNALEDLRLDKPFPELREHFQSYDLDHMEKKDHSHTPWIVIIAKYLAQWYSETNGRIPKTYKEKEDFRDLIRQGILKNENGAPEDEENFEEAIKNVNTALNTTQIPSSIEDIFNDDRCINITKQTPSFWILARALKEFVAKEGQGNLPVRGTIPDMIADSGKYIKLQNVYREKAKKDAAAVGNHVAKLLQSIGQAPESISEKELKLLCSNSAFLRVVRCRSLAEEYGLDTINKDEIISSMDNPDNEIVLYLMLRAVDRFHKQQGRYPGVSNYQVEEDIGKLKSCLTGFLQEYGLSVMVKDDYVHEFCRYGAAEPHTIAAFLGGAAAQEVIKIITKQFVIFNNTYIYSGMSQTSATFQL
Fh CTSL1 inh: cathepsin L1 inhibition, PFM18AAP counter-screen. recombinant F. hepatica cathepsin L1, Z-Leu-Arg-MCA fluorescence. inhibition, % at 5.96 µM. 300,000 tested, 0.49% active. AID 1906;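 active = inhibition above the mean of all tested compounds plus 3 SD, set per screening campaign, cut at about 17% in these data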
SUMO HTRF inh: blocks human SUMOylation mediated by UBC9; inhibition, % at 35 µM; HTRF SUMOylation assay, SAE1/SAE2 + UBC9, in vitro; 290,000 tested, 0.36% active; AID 2006; in the data active = inhibition above about 50%, passing the limit was not always enough
Of the large screens only hits and unclear results are named; the others gave an inactive call.

Cc1ccc(S(=O)(=O)/N=C2/NC(=O)/C(=C/c3ccc(Br)o3)S2)cc1	none
CC1(C)CC2CC(C)(CN2C(=O)COC(=O)CNC(=O)c2ccc(Cl)c(Cl)c2)C1 (stereo not given)	Fh CTSL1 inh 27
COc1ccc(NS(=O)(=O)c2ccc(N3CCOCC3)c(NC(=O)c3ccc(F)cc3)c2)cc1	none
Cc1ccc(C(=O)NC2CCCc3ccccc32)o1 (stereo not given)	Fh CTSL1 inh 76
Cn1nc(C(F)(F)F)c(C=NOC(=O)c2ccccc2)c1Sc1ccc(Cl)cc1	none (no result: Neddylation inh, Fh CTSL1 inh, SUMO HTRF inh)
COc1ccc(C(=O)n2cc(C(=O)c3cc(C)ccc3O)cn2)cc1OC	Neddylation inh 43.9
Cn1c(Cn2nnc3ccccc32)nnc1SCC(=O)N1c2ccccc2Sc2ccccc21	Fh CTSL1 inh 17
O=C(O)C/C(=C\c1ccc2c(c1)OCO2)c1nc2ccccc2s1	Neddylation inh 44.6
CC1CCN(CCNC(=O)C2CCCN(S(=O)(=O)c3cccc4nonc34)C2)CC1 (stereo not given)	Fh CTSL1 inh 24
COc1ccc(C(=O)Oc2ccc(C=NNC(=O)c3cccnc3)cc2OC)cc1	none (no result: Neddylation inh, Fh CTSL1 inh, SUMO HTRF inh)
c1cncc(-c2nnc(-c3cccs3)o2)c1	Neddylation inh 52
Cc1nc2c(c3c1[nH]c1ccccc13)C(=O)CC(C)(C)C2	Neddylation inh 46.3
COC(=O)c1ccc(C(=O)OC)c(=O)[nH]1	Neddylation inh 49
CN1CCN(N=Cc2ccc(Br)cc2)CC1	none (no result: Neddylation inh, Fh CTSL1 inh, SUMO HTRF inh)
O=[N+]([O-])c1ccc(OCCOc2ccccc2C=Nn2cnnc2)cc1	none (no result: Neddylation inh, Fh CTSL1 inh, SUMO HTRF inh)
CCOc1cc(C=NNC(=O)c2cc(C)n(-c3ccc(F)cc3)c2C)ccc1O	none (no result: Neddylation inh, Fh CTSL1 inh, SUMO HTRF inh)
S=c1[nH]nc(-c2cccs2)n1N=Cc1c(Cl)cccc1Cl	none (no result: Neddylation inh, Fh CTSL1 inh, SUMO HTRF inh)
CC1=NN(c2ccccc2)C(=O)C1N=Nc1ccc(S(N)(=O)=O)cc1 (stereo not given)	Fh CTSL1 inh 19
Cc1[nH]c(=O)c(C#N)c2c1COC(C)(C)C2	none
Fc1cc2ncn(Cc3ccccc3)c2cc1F	UCH37 inh 25
COc1ccc(-c2nnc(N3CCOCC3)c3ccccc23)cc1	Fh CTSL1 inh 19
Cc1ccc(C)c(NC(=O)CN(C)C(=O)C2CCN(C(=O)Nc3ccccc3)CC2)c1	Fh CTSL1 inh 17 (no result: SUMO HTRF inh)
Nc1ccc(N2CCCCCC2)cc1	SUMO HTRF inh 62 (no result: UCH37 inh, Neddylation inh)
COC(CNC(=O)c1cccnc1)OC	none
CN(N=Cc1ccc(Br)o1)C1=NS(=O)(=O)c2ccccc21	none (no result: Neddylation inh, Fh CTSL1 inh, SUMO HTRF inh)
CN(CCCNC(=O)c1cc2c(=O)[nH]c3ccccc3c2n1C)Cc1ccccc1	none
CCOC(=O)c1cc(-c2ccccc2)nc2ccc(C)cc12	Neddylation inh 40
C=CCN1C(=O)C(Cc2ccccc2)SC1=NN=Cc1cccs1 (stereo not given)	none (no result: Neddylation inh, Fh CTSL1 inh, SUMO HTRF inh)
COc1ccc(C=NNC(=O)C(=O)NCc2cccnc2)cc1OC	none (no result: Neddylation inh, Fh CTSL1 inh, SUMO HTRF inh)
NC(=O)C1CCN(C(=O)c2ccc3nc(-c4ccccc4)c(-c4ccccc4)nc3c2)CC1	Neddylation inh 56
Cc1ccc(S(=O)(=O)/N=C2/NC(=O)/C(=C\c3cc(Br)cc(Br)c3O)S2)cc1	SUMO HTRF inh 62 (no result: Fh CTSL1 inh)
CCCCn1c(=O)[nH]c2nc3cc(N)ccc3nc2c1=O	SUMO HTRF inh 98
CC(C)CCNC(=O)c1cn(CC(C)C)c(=O)c2c1c1ccccc1n2C	none
O=C(NN=Cc1cc(Br)c(Br)o1)c1cncc(Br)c1	none (no result: Neddylation inh, Fh CTSL1 inh, SUMO HTRF inh)
Cc1ccc2nc(C)c(C(=O)NN=Cc3ccc(N4CCOCC4)cc3)cc2c1	none (no result: Neddylation inh, Fh CTSL1 inh, SUMO HTRF inh)
Cc1nc(N=CN(C)C)sc1C(=O)Nc1ccccc1	none (no result: Neddylation inh, Fh CTSL1 inh, SUMO HTRF inh)
CNC(=S)NN=C(C)c1ccc2c(c1)OCO2	none (no result: Neddylation inh, Fh CTSL1 inh, SUMO HTRF inh)
COc1cc(C=NNC(=O)c2ccc(-c3ccccc3)cc2)cc(Br)c1O	none (no result: Neddylation inh, Fh CTSL1 inh, SUMO HTRF inh)
CNC(=S)NN=Cc1c2ccccc2c(Cl)c2ccccc12	none (no result: Neddylation inh, Fh CTSL1 inh, SUMO HTRF inh)
COc1ccc(NS(=O)(=O)c2ccc(O)c(NC(=O)c3cc4c(C)nn(-c5ccc(F)cc5)c4s3)c2)cc1	SUMO HTRF inh 82 (not shown: Neddylation inh)
CCn1c(SC(=O)NC2CCCCC2)nnc1-c1cccs1	Fh CTSL1 inh 55 (not shown: Neddylation inh)
O=C(O)C/C(=C\c1cc(Cl)c2c(c1)OCO2)c1nc2ccccc2s1	none (no result: UCH37 inh)
O=[N+]([O-])c1cc(CN2CCOCC2)c2cccnc2c1O	SUMO HTRF inh 89 (no result: UCH37 inh, Neddylation inh, Fh CTSL1 inh)
COc1ccccc1-n1cnc(N)c1C(=O)c1ccccc1	Fh CTSL1 inh 19

Compound activity: PubChem BioAssay, several laboratories
